The record followed here is ChEMBL document CHEMBL5532699, “Design, docking optimization, and evaluation of biotin-PEG4-1,8-naphthalimide as a potent and safe antitumor agent with dual targeting of ferroptosis and DNA” (RSC Med Chem, 2024).

Structures are written as SMILES. Active and inactive are the calls of the source. The calls are words filed in the database; no cut-off is given here.

The test system of data set [1] is MGC-803. As to the kind of experiment: Effect on FACL4 protein expression in human MGC-803 cells at 25 to 50 uM incubated for 24 hrs by Western blot analysis. The conditions noted are these: dose 25-50 µM. The data set is classed as functional, cell-based. Summed up: (§1)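 MGC-803 cells treated 25 or 50 μM for 24 h, lysed in ice-cold 1% SDS/Tris-HCl pH 7.5 buffer with EDTA, NaCl and protease inhibitors, spun 12,000g 18 min. Protein quantified by BCA; 40–50 μg resolved on 10% SDS-PAGE, transferred to PVDF, milk-blocked 2 h, primary antibody overnight, HRP secondary 1 h at RT. ECL detection with densitometry.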
In general terms: In western blotting, separated proteins are transferred to a membrane and probed.

Data set [2] is described as follows: Toxicity in nude mouse xenografted with human U-251 cells assessed as pathological changes in spleen at 24 to 48 mg/kg, ip administered once every two days for 21 days by H and E staining based analysis. The data set is classed as organism-based. The conditions noted are these: in vivo, 504 h, dose 24-48 mg/kg, time 21 day. Summed up:
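Nude mice carrying s.c. xenografts (1×10^6 cells, right flank) randomized at 60–80 mm³ (n = 6), dosed i.p. every 2 days in 5% v/v DMSO/saline. Major organs examined by H&E staining at 200× magnification.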
(In general: A xenograft is tissue or cells of one species grown in another, often human tumour cells in immunodeficient mice.)

Data set [3] concerns MDA-MB-231. The data set can be described thus: Antiproliferative activity against human MDA-MB-231 cells incubated for 48 hrs by MTT assay. The data set is classed as functional, cell-based. The conditions noted are these: MDA-MB-231, 48 h. Summed up:
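Monolayer cells in DMEM with 10% FBS, penicillin and streptomycin, 37°C, 5% CO2. Exponentially growing cells were seeded in 96-well plates and exposed to compound for 48 h. MTT was then added for 4 h at 37°C. Medium was removed, formazan dissolved in DMSO, and OD read at 490 nm. Each plate had five replicate wells, and assays were repeated three times per line.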
(In general: Tetrazolium dyes change colour on reduction, which living cells bring about.)

Data set [4] has as its system MGC-803. The data set can be described thus: Induction of cell cycle arrest in human MGC-803 cells assessed as accumulation of cells at S phase at 25 uM incubated for 24 hrs by PI staining based flow cytometry (Rvb=28.00%). The data set is classed as functional.
In data set [5] the test system is MGC-803. The data set can be described thus: Induction of DNA damage in human MGC-803 cells assessed as increase in phosphorylated H2AX protein level at Ser139 residue at 25 to 50 uM incubated for 24 hrs by Western blot analysis. Type of data set: functional, cell-based. The conditions noted are these: dose 25-50 µM. The gist of the method: as §1
Data set [6] concerns MGC-803. The data set can be described thus: Induction of cell cycle arrest in human MGC-803 cells assessed as accumulation of cells at G0/G1 phase at 50 uM incubated for 24 hrs by PI staining based flow cytometry (Rvb=59.09%). The data set is classed as functional.

One may read the IC50 as the concentration needed to halve the response being measured. A higher IC50 goes with weaker potency. Turning to `CN(C)CCN1C(=O)c2cccc3c(N4CCN(C(=O)CCOCCOCCOCCOCCNC(=O)CCCCC5SCC6NC(=O)NC65)CC4)ccc(c23)C1=O` (stereo unspecified), the result in data set [1] was inactive. The Activity entry in data set [2] was “Non-Toxic”; in data set [4] it was 22.7%; in data set [6] it was 33.17%. The concentration for half-maximal inhibition (IC50) in data set [3] is above 50 µM. Besides, the result in data set [5] was Active.
